“And” between values parts separate entries of the source, which are not always exact repeats. Identical values can stand only once.
Tests used:
Canis familiaris [1] = assay: Oral diuretic activity was evaluated by measuring Cl- excretion in dog at 1.8 mg/kg after […] ( 0-6 hr); type: ADME, organism-based, Canis lupus familiaris, Urine; design: dose 1.8 mg/kg, route intraperitoneal; conditions: in vivo
[2] = Compound administered orally at a dose of 5 mg/kg was evaluated for salidiuretic activity measured as sodium ion excretion in Rat; type: organism-based; design: dose 5 mg/kg; conditions: Urine
Method in brief: (§1)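 Female Charles-River rats (150–170 g), overnight on sugar diet with water ad libitum. Compound dissolved in DMF, diluted with water containing Tween 80 (final 4% DMF), given po in 5.0 mL; concurrent vehicle placebo. Three rats per metabolism cage; 0–5 h urine analysed for Na+, K+, Cl-. Values: mequiv × 100 per cage, geometric means of three cages per dose; scored 0–6 by Na+.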

Canis familiaris [3] = assay: Oral diuretic activity was evaluated by measuring Na+ excretion in dog at 1.8 mg/kg after […] ( 0-6 hr); type: ADME, organism-based, Canis lupus familiaris, Urine; design: dose 1.8 mg/kg; conditions: in vivo
Method in brief: (§2)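 Dogs; spontaneous urine was pooled with bladder urine drained by catheter at the end of 6 h. Urine volume was measured, and aliquots were assayed for Na+, K+ and Cl− by standard methods. Values are geometric means, expressed as mequiv over 0–6 h.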

Canis familiaris [4] = assay: Oral diuretic activity was evaluated by measuring Cl- excretion in dog at 0.6 mg/kg after […] ( 0-6 hr); type: ADME, organism-based, Canis lupus familiaris, Urine; design: dose 0.6 mg/kg, route intraperitoneal; conditions: in vivo
Rattus norvegicus [5] = assay: Oral diuretic activity was evaluated by measuring K+ excretion in Rat at 3 mg/kg after […] ( 0-5 hr); type: ADME, organism-based, Urine; design: dose 3 mg/kg
Method in brief: (§3)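 Female Charles-River rats (150–170 g) were kept overnight on a sugar diet with water ad libitum. Test substance was dissolved in DMF and diluted with water containing Tween 80 to a final 4% DMF vehicle, then given po in 5.0 mL. Rats were housed three per metabolism cage, and 0–5 h urine was assayed for Na⁺, K⁺ and Cl⁻ alongside concurrent placebo groups. Values are mequiv × 100 per cage, geometric means of three cages per dose.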

Rattus norvegicus [6] = assay: Compound administered orally at a dose of 1 mg/kg was evaluated for salidiuretic activity measured as sodium ion excretion in Rat; conditions: in vivo, po
Rattus norvegicus [7] = assay: Maximum fall in mean arterial blood pressure was measured in SH rats when compound was administered at 20 mg/kg perorally; type: functional; conditions: route oral
Canis familiaris [8] = assay: Oral diuretic activity was evaluated by measuring Na+ excretion in dog at 5.4 mg/kg after ip administration ( 0-6 hr); type: ADME, organism-based, Canis lupus familiaris, Urine; design: dose 5.4 mg/kg, route intraperitoneal; conditions: in vivo
Method in brief: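 Urine collected over 0–6 h: spontaneous voids were pooled with bladder urine taken by catheterization at 6 h. Urine volume was measured, and aliquots were analysed for Na+, K+ and Cl− by standard methods. Electrolyte excretion is reported as geometric means.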

Rattus norvegicus [9] = assay: Oral diuretic activity was evaluated by measuring K+ excretion in Rat at 81 mg/kg […] ( 0-5 hr); type: ADME, organism-based, Urine; design: dose 81 mg/kg; method in brief: as §3
Canis familiaris [10] = assay: Oral diuretic activity was evaluated by measuring K+ excretion in dog at 1.8 mg/kg after ip administration ( 0-6 hr); type: ADME, organism-based, Canis lupus familiaris, Urine; design: dose 1.8 mg/kg, route intraperitoneal; conditions: in vivo
Method in brief: (§4)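 Spontaneous urine was pooled with bladder urine collected by catheterization at 6 h. Volume was measured and Na+, K+ and Cl− were determined by standard methods. Values are geometric means.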

Canis familiaris [11] = assay: Oral diuretic activity was evaluated by measuring K+ excretion in dog at 5.4 mg/kg after ip administration ( 0-6 hr); type: ADME, organism-based, Canis lupus familiaris, Urine; design: dose 5.4 mg/kg, route intraperitoneal; conditions: in vivo; method in brief: as §4
Rattus norvegicus [12] = assay: Oral diuretic activity was evaluated by measuring Na+ excretion in Rat at 3 mg/kg […] ( 0-5 hr); type: ADME, organism-based, Urine; design: dose 3 mg/kg; conditions: in vivo, ip
Method in brief: (§5)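 Female Charles-River rats (150–170 g) were kept overnight on a sugar diet with water ad libitum. Compound was dissolved in DMF, then diluted with water containing Tween 80 (3 drops/100 mL) to a final 4% DMF, and given po in 5.0 mL. Rats were housed three per metabolism cage. Urine from 0–5 h was analysed for Na+, K+ and Cl−, with concurrent placebo controls. Values are mequiv × 100 per cage, geometric mean of three cages per dose.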

Rattus norvegicus [13] = assay: Oral diuretic activity was evaluated by measuring Cl- excretion in Rat at 3 mg/kg after […] ( 0-5 hr); type: ADME, organism-based, Urine; design: dose 3 mg/kg, route intraperitoneal; conditions: in vivo
Canis familiaris [14] = assay: Oral diuretic activity was evaluated by measuring K+ excretion in dog at 0.6 mg/kg after […] ( 0-6 hr); type: ADME, organism-based, Canis lupus familiaris, Urine; design: dose 0.6 mg/kg, route intraperitoneal; conditions: in vivo
[15] = Evaluated for salidiuretic activity measured as sodium ion excretion in Rat, administered orally at a dose of 16.5 mg/kg; type: organism-based; design: dose 16.5 mg/kg; conditions: Urine; method in brief: as §1
Canis familiaris [16] = assay: Oral diuretic activity was evaluated by measuring Na+ excretion in dog at 16.2 mg/kg after […] ( 0-6 hr); type: ADME, organism-based, Canis lupus familiaris, Urine; design: dose 16.2 mg/kg; conditions: in vivo; method in brief: as §2
Rattus norvegicus [17] = assay: Evaluated for salidiuretic activity measured as sodium ion excretion in Rat, administered orally at a dose of 50 mg/kg; type: functional, Urine; design: unit not given beside the values; conditions: route oral; method in brief: as §1
Rattus norvegicus [18] = assay: Oral diuretic activity was evaluated by measuring Na+ excretion in Rat at 81 mg/kg […] ( 0-5 hr); type: ADME, organism-based, Urine; design: dose 81 mg/kg; method in brief: as §5
Rattus norvegicus [19] = assay: Oral diuretic activity was evaluated by measuring K+ excretion in Rat at 27 mg/kg after po administration ( 0-5 hr); conditions: in vivo
Rattus norvegicus [20] = assay: Oral diuretic activity was evaluated by measuring Cl- excretion in Rat at 81 mg/kg after po administration ( 0-5 hr); conditions: in vivo
Rattus norvegicus [21] = assay: Oral diuretic activity was evaluated by measuring Na+ excretion in Rat at 27 mg/kg […] ( 0-5 hr); type: ADME, organism-based, Urine; design: dose 27 mg/kg; method in brief: as §5
Canis familiaris [22] = assay: Oral diuretic activity was evaluated by measuring K+ excretion in dog at 16.2 mg/kg after ip administration ( 0-6 hr); type: ADME, organism-based, Canis lupus familiaris, Urine; design: dose 16.2 mg/kg, route intraperitoneal; conditions: in vivo; method in brief: as §4
Rattus norvegicus [23] = assay: Oral diuretic activity was evaluated by measuring K+ excretion in Rat at 9 mg/kg […] ( 0-5 hr); type: ADME, organism-based, Urine; design: dose 9 mg/kg; method in brief: as §3
Rattus norvegicus [24] = assay: Oral diuretic activity was evaluated by measuring Cl- excretion in Rat at 9 mg/kg […] ( 0-5 hr); type: ADME, organism-based, Urine; design: dose 9 mg/kg; conditions: in vivo; method in brief: as §3
Canis familiaris [25] = assay: Oral diuretic activity was evaluated by measuring Na+ excretion in dog at 0.6 mg/kg after ip administration ( 0-6 hr); type: ADME, organism-based, Canis lupus familiaris, Urine; design: dose 0.6 mg/kg, route intraperitoneal; conditions: in vivo; method in brief: as §4
Rattus norvegicus [26] = assay: Oral diuretic activity was evaluated by measuring Na+ excretion in Rat at 9 mg/kg […] ( 0-5 hr); type: ADME, organism-based, Urine; design: dose 9 mg/kg; conditions: in vivo, ip; method in brief: as §5
Canis familiaris [27] = assay: Oral diuretic activity was evaluated by measuring Cl- excretion in dog at 16.2 mg/kg after […] ( 0-6 hr); type: ADME, organism-based, Canis lupus familiaris, Urine; design: dose 16.2 mg/kg, route intraperitoneal; conditions: in vivo
Rattus norvegicus [28] = assay: Oral diuretic activity was evaluated by measuring Cl- excretion in Rat at 27 mg/kg after […] ( 0-5 hr); type: ADME, organism-based, Urine; design: dose 27 mg/kg, route intraperitoneal; conditions: in vivo
Canis familiaris [29] = assay: Oral diuretic activity was evaluated by measuring Cl- excretion in dog at 5.4 mg/kg after […] ( 0-6 hr); type: ADME, organism-based, Canis lupus familiaris, Urine; design: dose 5.4 mg/kg, route intraperitoneal; conditions: in vivo
Rattus norvegicus [30] = assay: Oral diuretic activity was evaluated by measuring Cl- excretion in Rat at 9 mg/kg […] (0-5 hr); type: ADME, organism-based, Urine; design: dose 9 mg/kg; conditions: in vivo; method in brief: as §3
Rattus norvegicus [31] = assay: Oral diuretic activity was evaluated by measuring K+ excretion in Rat at 81 mg/kg after […] (0-5 hr); type: ADME, organism-based, Urine; design: dose 81 mg/kg; method in brief: as §3
Rattus norvegicus [32] = species: Rattus norvegicus; assay: Time taken for the decrease in arterial pressure was measured; type: functional, Artery
Rattus norvegicus [33] = assay: Oral diuretic activity was evaluated by measuring K+ excretion in Rat at 27 mg/kg […] (0-5 hr); type: ADME, organism-based, Urine; design: dose 27 mg/kg; method in brief: as §3
Rattus norvegicus [34] = assay: Oral diuretic activity was evaluated by measuring Cl- excretion in Rat at 81 mg/kg after po administration (0-5 hr); conditions: in vivo
Rattus norvegicus [35] = assay: Oral diuretic activity was evaluated by measuring Na+ excretion in Rat at 27 mg/kg […] (0-5 hr); type: ADME, organism-based, Urine; design: dose 27 mg/kg; conditions: in vivo; method in brief: as §5
Rattus norvegicus [36] = assay: Oral diuretic activity was evaluated by measuring Cl- excretion in Rat at 27 mg/kg […] (0-5 hr); type: ADME, organism-based, Urine; design: dose 27 mg/kg; conditions: in vivo
Rattus norvegicus [37] = assay: Oral diuretic activity was evaluated by measuring Na+ excretion in Rat at 81 mg/kg […] (0-5 hr); type: ADME, organism-based, Urine; design: dose 81 mg/kg; conditions: in vivo
Rattus norvegicus [38] = assay: Oral diuretic activity was evaluated by measuring K+ excretion in Rat at 9 mg/kg […] (0-5 hr); type: ADME, organism-based, Urine; design: dose 9 mg/kg; method in brief: as §3
Rattus norvegicus [39] = assay: Compound administered orally at a dose of 81 mg/kg was evaluated for salidiuretic activity measured as sodium ion excretion in Rat; type: ADME, organism-based, Urine; design: dose 81 mg/kg, route oral; unit not given beside the values; conditions: in vivo, po; method in brief: as §1
Canis familiaris [40] = assay: Compound administered intravenously at a dose of 5 mg/kg was evaluated for salidiuretic activity measured as sodium ion excretion in Dog; act above 5 mg/kg; type: ADME, organism-based, Canis lupus familiaris, Urine; conditions: in vivo, iv
Method in brief: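 Conditioned female mongrel dogs, postabsorptive, water-loaded (500 mL po) 1 h before sodium pentobarbital anesthesia (30 mg/kg iv). Bladder catheter; creatinine 4 g sc; phosphate–mannitol buffer pH 7.4 infused (3.0 mL/min) throughout. […] Urine Na+ measured; response scored 0–6.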

Compound: CCc1c(Cl)c(C)c(CN)c(O)c1Cl.Cl
- Diuretic activity (Canis familiaris [1]): 22.93
- Diuretic activity [2]: 2.6
- Diuretic activity (Canis familiaris [3]): 19.43
- Diuretic activity (Canis familiaris [4]): 9.91
- Diuretic activity (Rattus norvegicus [5]): 0.44
- Diuretic activity (Rattus norvegicus [6]): 0.7
- MAP (Rattus norvegicus [7]): 10 mmHg
- Diuretic activity (Canis familiaris [8]): 33.15
- Diuretic activity (Rattus norvegicus [9]): 0.44
- Diuretic activity (Canis familiaris [10]): 3.62
- Diuretic activity (Canis familiaris [11]): 5.9
- Diuretic activity (Rattus norvegicus [12]): 1.14
- Diuretic activity (Rattus norvegicus [13]): 1.62
- Diuretic activity (Canis familiaris [14]): 2.01
- Diuretic activity [15]: 3.3
- Diuretic activity (Canis familiaris [16]): 33.33
- Diuretic activity (Rattus norvegicus [17]): 3.6
- Diuretic activity (Rattus norvegicus [18]): 2.29
- Diuretic activity (Rattus norvegicus [19]): 0.55
- Diuretic activity (Rattus norvegicus [20]): 3.2
- Diuretic activity (Rattus norvegicus [21]): 2.17
- Diuretic activity (Canis familiaris [22]): 6.25
- Diuretic activity (Rattus norvegicus [23]): 0.56
- Diuretic activity (Rattus norvegicus [24]): 2.84
- Diuretic activity (Canis familiaris [25]): 8.12
- Diuretic activity (Rattus norvegicus [26]): 2.02
- Diuretic activity (Canis familiaris [27]): 38.78
- Diuretic activity (Rattus norvegicus [28]): 3.14
- Diuretic activity (Canis familiaris [29]): 37.15

Compound: NNc1nncc2ccccc12 [HYDRALAZINE]
- Diuretic activity (Rattus norvegicus [30]): 0.02
- Diuretic activity (Rattus norvegicus [31]): 0.11
- Duration (Rattus norvegicus [32]): 8 h and 18 h
- Diuretic activity (Rattus norvegicus [33]): 0.07
- Diuretic activity (Rattus norvegicus [34]): 0.01
- Diuretic activity (Rattus norvegicus [35]): 0.04
- Diuretic activity (Rattus norvegicus [36]): 0.02
- Diuretic activity (Rattus norvegicus [37]): 0.17
- Diuretic activity (Rattus norvegicus [38]): 0.27

Compound: NCc1cc(Cl)cc(Cl)c1O
- Diuretic activity [2]: 0.4
- Diuretic activity (Rattus norvegicus [39]): 2.4
- Diuretic activity (Canis familiaris [40]): active above 5 mg/kg
- Diuretic activity [15]: 0.6
- Diuretic activity (Rattus norvegicus [17]): 1.8

Source: ChEMBL document CHEMBL1121573, “2-(Aminomethyl)phenols, a new class of saluretic agents. 1. Effects of nuclear substitution” (J Med Chem, 1980)
